# Data published in PubChem BioAssay AID602271 (Johns Hopkins Ion Channel Center, 2012).
# Calls of active or inactive are those of the source.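 How the source made its calls: active means changes KCNQ2 potassium channel current, up or down, at some tested dose, giving a fitted dose response; inactive means no effect at any dose or no dose response.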
# Target: Potassium voltage-gated channel subfamily KQT member 2 (Rattus norvegicus) (UniProt O88943)
# Experiment: rat KCNQ2 channel inhibitors, SAR follow-up, orthogonal assay, automated electrophysiology, CHO cells (AID 602271)
# Details: automated patch clamp current
# Summary of the method: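 Test system: CHO cells carrying KCNQ2 channels; Measured by: automated patch clamp, amphotericin B perforation, steady-state current at +40 mV; Probe or stimulus: depolarization from -90 mV to +40 mV, 2,000 ms; Dosing: multiple compound concentrations per compound; Evaluation: percent steady-state current change after compound versus pre-compound current.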
# Sequence of Potassium voltage-gated channel subfamily KQT member 2 (Rattus norvegicus) (O88943 whole entry, looked up): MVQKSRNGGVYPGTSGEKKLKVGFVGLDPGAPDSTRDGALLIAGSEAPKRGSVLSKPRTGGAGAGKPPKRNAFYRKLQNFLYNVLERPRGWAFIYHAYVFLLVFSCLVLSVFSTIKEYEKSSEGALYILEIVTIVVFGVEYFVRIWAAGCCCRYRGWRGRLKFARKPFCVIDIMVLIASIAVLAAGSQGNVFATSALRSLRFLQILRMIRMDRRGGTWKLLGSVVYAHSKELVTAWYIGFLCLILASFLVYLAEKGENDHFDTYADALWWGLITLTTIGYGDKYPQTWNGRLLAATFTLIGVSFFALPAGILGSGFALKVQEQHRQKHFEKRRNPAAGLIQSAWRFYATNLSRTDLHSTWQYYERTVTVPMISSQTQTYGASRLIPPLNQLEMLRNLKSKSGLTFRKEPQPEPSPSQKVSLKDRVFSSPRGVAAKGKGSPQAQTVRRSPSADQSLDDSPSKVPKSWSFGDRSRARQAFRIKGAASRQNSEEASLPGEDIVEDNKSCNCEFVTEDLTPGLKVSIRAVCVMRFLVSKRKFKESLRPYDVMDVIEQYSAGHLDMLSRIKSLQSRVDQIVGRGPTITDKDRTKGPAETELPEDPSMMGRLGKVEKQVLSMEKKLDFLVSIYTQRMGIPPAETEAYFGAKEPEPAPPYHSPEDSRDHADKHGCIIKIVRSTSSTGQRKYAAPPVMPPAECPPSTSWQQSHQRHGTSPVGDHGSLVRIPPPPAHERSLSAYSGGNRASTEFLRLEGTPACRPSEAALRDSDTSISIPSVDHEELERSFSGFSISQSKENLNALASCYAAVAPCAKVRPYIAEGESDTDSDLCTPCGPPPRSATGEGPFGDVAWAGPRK
row,Compound,IC50
1,O=C(Cc1cccc(Cl)c1)Nc1cccc(N2CCCC2)c1,1.02 µM
2,O=C(Cc1cccc(Cl)c1)Nc1ccccc1N1CCCCC1,7.09 µM
3,O=C(Cc1cccc(Cl)c1)Nc1ccc(Cl)cc1Cl,1.52 µM
4,CN(C)c1ccccc1NC(=O)Cc1cccc(Cl)c1,27.5 µM
5,O=C(Cc1cccc(Cl)c1)Nc1ccccc1-n1cccc1,12.3 µM
6,COc1ccc(NC(=O)Cc2cccc(Cl)c2)c(OC)c1,1.24 µM
7,O=C(Cc1cccc(Cl)c1)Nc1ccc(N2CCCC2)cc1,8.66 µM

# Same assay, conditions: automated patch clamp current, at 30 µM (top of the series)
row,Compound,"current change %, negative = inhibition"
1,CCC(C(=O)N(C)c1ccccc1N1CCCC1)c1ccccc1 (configuration not stated),inactive
2,O=C(Cc1cccc(Cl)c1)Nc1cccc(F)c1F,inactive
3,O=C(Cc1cccc(Cl)c1)Nc1ccc(F)cc1F,inactive
4,O=C(Cc1cccc(Cl)c1)Nc1ccccc1N1CCOCC1,inactive
5,CCN(C)c1ccccc1NC(=O)Cc1cccc(Cl)c1,inactive
6,O=C(Cc1cccc(Cl)c1)Nc1cccc2c1OCO2,inactive
7,CN(Cc1ccccc1)c1ccccc1NC(=O)Cc1cccc(Cl)c1,inactive
8,O=C(Cc1cccc(Cl)c1)Nc1ccccc1N1CCCCCCC1,inactive
9,O=C(Cc1cccc(Cl)c1)Nc1ccccc1F,inactive
10,CN(C(=O)Cc1ccccc1)c1ccccc1N1CCCC1,inactive
